Laboratory results published in article PMC11871924 (International Journal of Nanomedicine, 2025).

Experiments:
[1] = tested on: H22 orthotopic liver tumors; assay: Mouse orthotopic H22 hepatocellular carcinoma model; assay type: in vivo, BALB/c mice
How it was run: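 Female BALB/c mice (6–8 weeks) received 106 log-phase H22 cells in matrix gel, injected into an exteriorised liver lobe via abdominal incision. At ~50 mm3 tumours, groups (n=5) received i.v. PBS (100 μL), 100 μL nanoparticles daily for 6 days, or oxaliplatin 5 mg/kg every two days ×3. Growth was imaged by IVIS after i.p. D-luciferin (200 μL, 15 mg/mL) on days 5, 10, 15. Body weight was recorded.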

[2] = tested on: VX2 orthotopic liver tumors; assay: Rabbit VX2 orthotopic liver tumor model, DSA-guided arterial infusion, PET/CT; assay type: in vivo, New Zealand White rabbits; settings: n=4, mean ± s.d.
How it was run: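 New Zealand White rabbits (4 months, n=4/group) had 1 mm3 VX2 tumour blocks implanted in the left liver lobe under ultrasound, followed by i.m. penicillin for 3 days and CT sizing. DSA-guided hepatic arterial infusion delivered PBS, oxaliplatin or test nanoparticles (5 mg/kg), doses converted by body surface area. Tumour SUV was measured by PET/CT before and 7 days after infusion.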

[3] = target: BSA (Bos taurus, UniProt P02769); assay type: binding, bovine; settings: 2–10 μM quencher, BSA 2 μM
Chain of BSA (P02769 25-607): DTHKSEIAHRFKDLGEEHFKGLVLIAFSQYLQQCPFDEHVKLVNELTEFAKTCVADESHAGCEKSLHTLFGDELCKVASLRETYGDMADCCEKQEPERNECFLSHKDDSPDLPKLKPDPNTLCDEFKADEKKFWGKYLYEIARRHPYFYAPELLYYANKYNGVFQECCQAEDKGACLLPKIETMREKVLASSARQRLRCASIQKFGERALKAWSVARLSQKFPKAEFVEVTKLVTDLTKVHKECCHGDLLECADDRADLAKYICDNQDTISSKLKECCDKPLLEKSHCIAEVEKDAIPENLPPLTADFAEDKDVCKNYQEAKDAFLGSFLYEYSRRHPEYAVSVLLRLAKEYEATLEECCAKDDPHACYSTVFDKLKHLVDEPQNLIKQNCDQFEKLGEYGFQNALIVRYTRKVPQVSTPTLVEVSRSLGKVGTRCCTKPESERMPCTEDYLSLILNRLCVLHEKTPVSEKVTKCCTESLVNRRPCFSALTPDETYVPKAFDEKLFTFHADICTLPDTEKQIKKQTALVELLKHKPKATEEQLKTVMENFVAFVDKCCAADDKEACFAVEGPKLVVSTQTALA
How it was run: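 BSA (2 μM) titrated with test compound at 0, 2, 4, 6, 8, 10 μM (0–20 μM for one reagent). Site competition used phenylbutazone, ibuprofen or digitoxin (2 μM final) added before the test compound. Steady-state BSA fluorescence was measured without and with quencher. Kq, Kb and n were calculated from the quenching formulas, taking biomolecule average lifetime as 10−8 s.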

| Quenching of BSA Trp-214 fluorescence emission [3] | Compound | Body weight of some mice during treatment ([1]; decrease from the initial 20 g, oxaliplatin 5 mg/kg i.v. every two days ×3) [g] | Effect on orthotopic tumors (in vivo imaging) ([1]; mouse orthotopic H22 model, i.v., n=5) | Tumor standardized uptake value (SUV) before treatment [2] |
| --- | --- | --- | --- | --- |
| – | O=C1[O][Pt]2([NH][C@@H]3CCCC[C@H]3[NH]2)[O]C1=O [oxaliplatin] | 13 | effectively inhibited | 5.44±0.43 |
| could quench | Ir(ppy)2-diimi dazole [Ir-diim] | – | – | – |
